The values that follow come from the RNAGym collection of RNA variant scans (doi:10.1002/anie.201605470).

B1: Osa-1-4 twister ribozyme (parent)
chain: CCGCCUAACACUGCCAAUGCCGGUCCCAAGCCCGGAUAAAAGUGGAGGGGGCGG

Variants of B1 are the subject of this data set. As to the kind of experiment: self-cleavage, relative activity (ratio to wild type); higher = more cleavage; co-transcriptional. In short, it runs like this:
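A DNA template for a 54-nucleotide Oryza sativa twister ribozyme was synthesised with 97 % wild-type base and 1 % of each other base at the 48 positions downstream of the cleavage site. It was transcribed in vitro for 2 h at 37 °C, allowing co-transcriptional self-cleavage, then reverse-transcribed with a template-switching oligonucleotide, PCR-amplified and deep-sequenced. Cleavage status was scored from reads with or without upstream sequence. Relative activity is fraction cleaved normalised to wild type.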
With CCGCCUAACACUGUCAAUGCCGGACCCAAGCCCGGAUAAAAGUGGAGGGGGCGG [C14U U24A], the self-cleavage is 0.04. To CCGCCUAACACUGUCAAUGCCGGCCCCAAGCCCGGAUAAAAGUGGAGGGGGCGG [C14U U24C] belongs 0.05; to CCGCCUAACACUGUCAAUGCCGGGCCCAAGCCCGGAUAAAAGUGGAGGGGGCGG [C14U U24G], 0.02. CCGCCUAACACUGUCAAUGCCGGUCCCAAGCCCGGAUAAAAGUGUAGGGGGCGG [C14U G45U]: the self-cleavage was 0.06.

In the case of CCGCCUAACACUGUCAAUGCCGGUCCCAAGCCCGGAUAAAAGUGCAGGGGGCGG [C14U G45C], the self-cleavage came out at 0.04. As to CCGCCUAACACUGUCAAUGCCGGUCCCAAGCCCGGAUAAAAGUGAAGGGGGCGG [C14U G45A], the self-cleavage is 0.04. CCGCCUAACACUGUCAAUGCCGGUCCCAAGCCCGGAUAAAAGUAGAGGGGGCGG [C14U G44A]: the self-cleavage came out at 0.59. To CCGCCUAACACUGUCAAUGCCGGUCCCAAGCCCGGAUAAAAGUUGAGGGGGCGG [C14U G44U] belongs 0.14; to CCGCCUAACACUGUCAAUGCCGGUCCCAAGCCCGGAUAAAAGUCGAGGGGGCGG [C14U G44C], 0.33. For CCGCCUAACACUGCAAAUGCCGGUCCCAAGCCCGGAUAAAAGUGGAGGGGGCGG [C15A], the self-cleavage was 0.61. Turning to CCGCCUAACACUGUCAAUGCCGGUCCCAAGCCCGGAUAAAAGUGGAGGAGGCGG [C14U G49A], the self-cleavage was found to be 0.05. To CCGCCUAACACUGUCAAUGCCGGUCCCAAGCCCGGAUAAAAGUGGAGGUGGCGG [C14U G49U] belongs 0.06; to CCGCCUAACACUGUCAAUGCCGGUCCCAAGCCCGGAUAAAAGUGGAGGCGGCGG [C14U G49C], 0.05; to CCGCCUAACACUGUCAAUGCCGGUCCCAAGCCCGGAUAAAACUGGAGGGGGCGG [C14U G42C], 0.06. For the variant CCGCCUAACACUGUCAAUGCCGGUCCCAAGCCCGGAUAAAAAUGGAGGGGGCGG [C14U G42A], the self-cleavage was 0.09. As to CCGCCUAACACUGUCAAUGCCGGUCCCAAGCCCGGAUAAAAUUGGAGGGGGCGG [C14U G42U], the self-cleavage turned out to be 0.03.

With CCGCCUAACACUGUCAAUGCCGGUCCCAAGCCCGGAUAAAAGUGGAGGGGGCUG [C14U G53U], the self-cleavage was found to be 0.09.

With CCGCCUAACACUGUCAAUGCCGGUCCCAAGCCCGGAUAAAAGUGGAGGGGGCAG [C14U G53A], the self-cleavage is 0.11. To CCGCCUAACACUGUCAAUGCCGGUCCCAAGCCCGGAUAAAAGUGGAGGGGGCCG [C14U G53C] belongs 0.05; to CCGCCUAACACUGUCAAUGCCGGUCCCAAGCCCGGAUAAAAGUGGAGAGGGCGG [C14U G48A], 0.05; to CCGCCUAACACUGUCAAUGCCGGUCCCAAGCCCGGAUAAAAGUGGAGUGGGCGG [C14U G48U], 0.05.

Consider CCGCCUAACACUGUCAAUGCCGGUCCCAAGCCCGGAUAAAAGUGGAGCGGGCGG [C14U G48C], for which the self-cleavage was 0.05.

With CCGCCUAACACUGUCAAGGCCGGUCCCAAGCCCGGAUAAAAGUGGAGGGGGCGG [C14U U18G], the self-cleavage was 0.53. To CCGCCUAACACUGUCAAAGCCGGUCCCAAGCCCGGAUAAAAGUGGAGGGGGCGG [C14U U18A] belongs 0.5; to CCGCCUAACACUGUCAACGCCGGUCCCAAGCCCGGAUAAAAGUGGAGGGGGCGG [C14U U18C], 0.51. CCGCCUAACACUGUCAAUGCCGGUCCCAAGCCCGGAUAAAAGUGGAGGGGCCGG [C14U G51C]: the self-cleavage turned out to be 0.04. As for CCGCCUAACACUGUCAAUGCCGGUCCCAAGCCCGGAUAAAAGUGGAGGGGACGG [C14U G51A], the self-cleavage is 0.12. The same measure for CCGCCUAACACUGUCAAUGCCGGUCCCAAGCCCGGAUAAAAGUGGAGGGGUCGG [C14U G51U]: 0.05. To CCGCCUAACACGGUCAAUGCCGGUCCCAAGCCCGGAUAAAAGUGGAGGGGGCGG [C14U U12G] belongs 0.05.

In the case of CCGCCUAACACAGUCAAUGCCGGUCCCAAGCCCGGAUAAAAGUGGAGGGGGCGG [C14U U12A], the self-cleavage was found to be 0.09. To CCGCCUAACACCGUCAAUGCCGGUCCCAAGCCCGGAUAAAAGUGGAGGGGGCGG [C14U U12C] belongs 0.09; to CCGCCUAACACUGUCAAUGCCGGUCCCAAGCCCGUAUAAAAGUGGAGGGGGCGG [C14U G35U], 0.21; to CCGCCUAACACUGUCAAUGCCGGUCCCAAGCCCGCAUAAAAGUGGAGGGGGCGG [C14U G35C], 0.07.

Regarding CCGCCUAACACUGUCAAUGCCGGUCCCAAGCCCGGAUAAAAGUGGAGGGCGCGG [C14U G50C], the self-cleavage was 0.1. On to CCGCCUAACACUGUCAAUGCCGGUCCCAAGCCCGGAUAAAAGUGGAGGGAGCGG [C14U G50A], for which the self-cleavage amounted to 0.35. The same measure for CCGCCUAACACUGUCAAUGCCGGUCCCAAGCCCGGAUAAAAGUGGAGGGUGCGG [C14U G50U]: 0.18. To CCGCCUAACACUGUCAAUGCCGGUCCCAAGCCCGGAUAAAAGUGGAGGGGGCGC [C14U G54C] belongs 0.12; to CCGCCUAACACUGUCAAUGCCGGUCCCAAGCCCGGAUAAAAGUGGAGGGGGCGA [C14U G54A], 0.17; to CCGCCUAACACUGUCAAUGCCGGUCCCAAGCCCGGAUAAAAGUGGAGGGGGCGU [C14U G54U], 0.47.

Turning to CCGCCUAACACUGUCAAUGCCGGUCCCAAGCCCGGACAAAAGUGGAGGGGGCGG [C14U U37C], the self-cleavage turned out to be 0.57. As for CCGCCUAACACUGUCAAUGCCGGUCCCAAGCCCGGAAAAAAGUGGAGGGGGCGG [C14U U37A], the self-cleavage came out at 0.5. For the variant CCGCCUAACACUGUCAAUGCCGGUCCCAAGCCCGGAGAAAAGUGGAGGGGGCGG [C14U U37G], the self-cleavage came to 0.74.

For the variant CCGCCUAACACUGUCAAUGCCGGUCCCAAGCCCGGAUAAAAGUGGAUGGGGCGG [C14U G47U], the self-cleavage turned out to be 0.06. For CCGCCUAACACUGUCAAUGCCGGUCCCAAGCCCGGAUAAAAGUGGAAGGGGCGG [C14U G47A], the self-cleavage turned out to be 0.07. To CCGCCUAACACUGUCAAUGCCGGUCCCAAGCCCGGAUAAAAGUGGACGGGGCGG [C14U G47C] belongs 0.06; to CCGCCUAAAACUGCAAAUGCCGGUCCCAAGCCCGGAUAAAAGUGGAGGGGGCGG [C15A C9A], 0.14; to CCGCCUAACACUGUCAAUGCCGGUCCCAAGCCCGGAUAAAAGGGGAGGGGGCGG [C14U U43G], 0.09. Regarding CCGCCUAACACUGUCAAUGCCGGUCCCAAGCCCGGAUAAAAGCGGAGGGGGCGG [C14U U43C], the self-cleavage worked out at 0.09.

Consider CCGCCUAACACUGUCAAUGCCGGUCCCAAGCCCGGAUAAAAGAGGAGGGGGCGG [C14U U43A], for which the self-cleavage is 0.12.
